Read-outs that look alike come from different tables or passages of the source. Blank lines part the entries; values can stand above or below the molecule they belong to. Starred links: 1 amine or outer side, 2 acyl side, 3 side chain; linkers in the order of their positions; H or OH if unused. Non-standard residues stand in square brackets, D forms with d. Residues, ends and D or L forms follow the SMILES beside them. No end group written: not given here. X2 = N6‑isopropyl‑N6‑phenethyl‑lysine, CC(C)N(CCCC[C@H](N[*:1])C(=O)[*:2])CCc1ccccc1; Lys(Et,iPr) = CCN(CCCC[C@H](N)C(=O)O)C(C)C; Me3 = trimethyl (on lysine, Kme3)
Key:
[1] = biological target: H3K36me3 peptide 31-40 (Homo sapiens) (UniProt P68431); details: cited from earlier work
[2] = biological target: H3K36me3 15-residue peptide (Homo sapiens) (UniProt P68431); details: cited from earlier work
PHF1 Tudor Y47A = PHF1 Tudor Y47A (Homo sapiens, UniProt O43189, Y47A); assay: ITC binding to PHF1 Tudor aromatic cage mutant Y47A
Sequence of PHF1 Tudor Y47A (O43189 25-87 Y47A): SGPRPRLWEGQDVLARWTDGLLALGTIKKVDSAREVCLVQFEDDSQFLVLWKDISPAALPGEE
Procedure, shortened: (§1)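 ITC at 25 °C in 25 mM Tris-HCl pH 7.5, 150 mM NaCl, 2 mM β-mercaptoethanol; typically 100 µM protein, 1 mM compound (10:1). 26 injections, 180 s apart, one-site fit. Fits reach Kd ~100 µM; weaker binding is reported >100 µM. Two independent runs, mean ± SD.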

PHF1 Tudor W41A = PHF1 Tudor W41A (Homo sapiens, UniProt O43189, W41A); assay: ITC binding to PHF1 Tudor aromatic cage mutant W41A
Sequence of PHF1 Tudor W41A (O43189 25-87 W41A): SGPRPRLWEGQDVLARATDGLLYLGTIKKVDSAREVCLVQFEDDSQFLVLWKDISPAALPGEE
Procedure, shortened: as §1

PHF1 Tudor F65A = PHF1 Tudor F65A (Homo sapiens, UniProt O43189, F65A); assay: ITC binding to PHF1 Tudor aromatic cage mutant F65A
Sequence of PHF1 Tudor F65A (O43189 25-87 F65A): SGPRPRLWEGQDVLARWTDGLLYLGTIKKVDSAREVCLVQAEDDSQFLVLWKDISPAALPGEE
Procedure, shortened: as §1

PHF1 Tudor domain [3] = biological target: T1, PHF1 Tudor domain (Homo sapiens, UniProt O43189); assay: ITC binding to PHF1 Tudor domain; details: wildtype PHF1 Tudor domain
T1 sequence (O43189 25-87): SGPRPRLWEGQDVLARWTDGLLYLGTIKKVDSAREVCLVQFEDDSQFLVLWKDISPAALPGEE

PHF1 Tudor domain [4] = biological target: T1, PHF1 Tudor domain; details: previously reported 10-mer peptide; cited from earlier work
[5] = biological target: PHF19 Tudor domain (residues 49-115), N-terminal His tag; assay: ITC
[6] = biological target: PHF1 Tudor domain (residues 25-87) Y47A, N-terminal His tag (UniProt O43189-1 25-87, Y47A); assay: ITC
Sequence of PHF1 Tudor domain (residues 25-87) Y47A, N-terminal His tag (O43189 25-87 Y47A): as the sequence (O43189 25-87 Y47A) above

[7] = biological target: T2, PHF1 Tudor domain (residues 25-87), N-terminal His tag (UniProt O43189-1 25-87); assay: ITC
T2 sequence (O43189 25-87): as the sequence (O43189 25-87) above

[8] = biological target: T2, PHF1 Tudor domain (residues 25-87), …; assay: ITC; remark: listed apart in the source

Sequence of PHF1 Tudor (O43189 26-89): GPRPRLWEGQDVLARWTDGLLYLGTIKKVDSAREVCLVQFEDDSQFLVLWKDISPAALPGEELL
Sequence of PHF1 (O43189 whole entry): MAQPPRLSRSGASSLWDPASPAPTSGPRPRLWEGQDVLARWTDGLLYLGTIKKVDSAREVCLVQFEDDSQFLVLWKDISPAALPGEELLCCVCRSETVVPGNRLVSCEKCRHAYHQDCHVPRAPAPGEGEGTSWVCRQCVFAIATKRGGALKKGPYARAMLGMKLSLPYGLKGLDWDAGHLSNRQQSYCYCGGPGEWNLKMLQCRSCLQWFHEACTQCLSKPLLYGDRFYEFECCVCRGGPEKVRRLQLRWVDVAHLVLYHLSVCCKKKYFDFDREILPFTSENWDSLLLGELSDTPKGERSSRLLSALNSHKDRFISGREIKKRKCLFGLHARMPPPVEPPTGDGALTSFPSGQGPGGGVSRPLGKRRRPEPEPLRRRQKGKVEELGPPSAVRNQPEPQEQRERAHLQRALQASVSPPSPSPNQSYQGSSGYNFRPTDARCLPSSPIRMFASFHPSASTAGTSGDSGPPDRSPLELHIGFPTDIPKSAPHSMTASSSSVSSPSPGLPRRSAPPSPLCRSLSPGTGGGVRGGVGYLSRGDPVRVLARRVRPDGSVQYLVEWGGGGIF

Molecule: PHF1 Tudor (from UniProt O43189)
- Kd [1]: 16 µM

Molecule: PHF1 (from UniProt O43189)
- Kd [2]: 4 µM

Molecule: H3(31—40): previously reported 10-mer H3K36me3 peptide (ATGGVK(Me3)KPHR; UniProt P68431 32-41, looked up, fragment)
- Kd (PHF1 Tudor domain [4]): 16 ± 4 µM

Molecule: GGVK(Me3)KPHR-NH2 [H3K36me3 peptide H3(33-40), GGVKme3KPHR]
- Kd [8]: 22.3 µM

Molecule: VGVK(Me3)KPH-NH2 [H3K36me3 peptide H3(33-39) G33V, VGVKme3KPH]
- Kd [8]: 48 µM

Molecule: GGVK(Me3)KPH-NH2 [H3K36me3 peptide H3(33-39), GGVKme3KPH]
- Kd [8]: 52 µM

Next, values leading:

- binding to mutant (in words) (PHF1 Tudor Y47A): failed to bind
- binding to mutant (in words) (PHF1 Tudor W41A): failed to bind
- binding to mutant (in words) (PHF1 Tudor F65A): failed to bind
- fold less potent than UNC6641 (PHF1 Tudor domain [3]): about 10 fold
Molecule: CCN(CCCC[C@H](NC(=O)[C@@H](NC(=O)CNC(=O)CN)C(C)C)C(=O)N[C@@H](CCCCN)C(=O)N1CCC[C@H]1C(=O)N[C@@H](CC(C)C)C(=O)N[C@@H](CCCNC(=N)N)C(N)=O)C(C)C [UNC7643, Amino(((S)-5-amino-4-((S)-2-((S)-1-((2S,5S,8S)-14-amino-2-(4-aminobutyl)-5-(4-(ethyl(isopropyl)amino)butyl)-8-isopropyl-4,7,10,13-tetraoxo-3,6,9,12-tetraazatetradecanoyl)pyrrolidine-2-carboxamido)-4-methylpentanamido)-5-oxopentyl)amino)methaniminium] (H-GGV[Lys(Et,iPr)]KPLR-NH2)

- Kd [5]: 2.1 µM
- Kd [6]: > 100 µM
Molecule: GGV[X2]KPLR-NH2 [UNC6641]

- Kd [7]: 10.1 µM
- Kd [6]: > 100 µM
Molecule: GGV[N6‑ethyl‑N6‑isopropyl‑lysine]KPLR-NH2 [UNC7643]

- Kd [7]: 17.9 µM
Molecule: GGV[N6‑ethyl‑N6‑(1-(furan-2-yl)ethyl)‑lysine]KPLR-NH2 [UNC6640]
